According to the M2OR odorant receptor database:

Target: T1, OR13C2 (Homo sapiens) (UniProt Q8NGS9)
T1 sequence (whole entry): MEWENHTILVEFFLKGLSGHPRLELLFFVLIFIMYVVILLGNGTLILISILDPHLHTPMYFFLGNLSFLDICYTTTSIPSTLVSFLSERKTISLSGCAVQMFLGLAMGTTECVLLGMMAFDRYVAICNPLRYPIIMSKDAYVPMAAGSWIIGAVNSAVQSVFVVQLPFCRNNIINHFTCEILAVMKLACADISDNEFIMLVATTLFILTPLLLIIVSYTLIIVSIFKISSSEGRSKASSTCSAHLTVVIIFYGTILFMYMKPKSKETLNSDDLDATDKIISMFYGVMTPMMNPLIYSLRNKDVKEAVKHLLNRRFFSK
Details: stereoisomer not certain
Procedure, shortened: (§1)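 Each entry records the cell line, G-protein, co-transfected protein and tags used. Methods varied with the source, often transient luciferase assays in mammalian cell lines. A receptor–molecule pair is called responsive (active) if the original authors judged its signal statistically different from baseline and non-responsive (inactive) otherwise.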

Odorant receptor agonist call, inactive:
CC1CCCCCCCCCCCCC(=O)C1 (stereo not given)
CCCC(S)CCOC(C)=O (stereo not given)
CC1=C(O)C(=O)C(C)O1 (stereo not given)
CCC1OC(=O)C(O)=C1C (stereo not given)
CC(=O)c1c(C)c([N+](=O)[O-])c(C(C)(C)C)c([N+](=O)[O-])c1C
CCC(S)C(C)CO (stereo not given)
CCCCC(S)C(C)CO (stereo not given)
Cc1cnc(C)c(C)n1
CC1=C(O)C(=O)OC1C (stereo not given)
CC1=NC(C)C(C)S1 (stereo not given)
CCCCCC(=O)C(C)C(C)=O (stereo not given)
CCCCCCC=CCCC=O
CC(CO)CS (stereo not given)
CCCCCC(S)C(C)CO (stereo not given)
CCC1OC(C)=C(O)C1=O (stereo not given)

Target: T2, OR13C3 (Homo sapiens) (UniProt Q8NGS6)
T2 sequence (whole entry): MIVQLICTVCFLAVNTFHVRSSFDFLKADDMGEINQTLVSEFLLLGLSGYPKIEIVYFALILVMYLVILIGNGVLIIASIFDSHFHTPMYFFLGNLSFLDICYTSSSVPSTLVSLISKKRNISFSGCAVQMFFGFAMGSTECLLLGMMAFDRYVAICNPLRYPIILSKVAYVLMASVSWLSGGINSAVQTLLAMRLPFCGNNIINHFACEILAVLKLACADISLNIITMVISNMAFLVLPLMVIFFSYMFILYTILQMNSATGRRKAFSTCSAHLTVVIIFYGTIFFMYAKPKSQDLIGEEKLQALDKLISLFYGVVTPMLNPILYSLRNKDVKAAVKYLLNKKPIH
Details: stereoisomer not certain
Procedure, shortened: as §1

Odorant receptor agonist call, inactive:
CC1CCCCCCCCCCCCC(=O)C1 (stereo not given)
CCCC(S)CCOC(C)=O (stereo not given)
CC1=C(O)C(=O)C(C)O1 (stereo not given)
CCC1OC(=O)C(O)=C1C (stereo not given)
CC(=O)c1c(C)c([N+](=O)[O-])c(C(C)(C)C)c([N+](=O)[O-])c1C
CCC(S)C(C)CO (stereo not given)
CCCCC(S)C(C)CO (stereo not given)
Cc1cnc(C)c(C)n1
CC1=C(O)C(=O)OC1C (stereo not given)
CC1=NC(C)C(C)S1 (stereo not given)
CCCCCC(=O)C(C)C(C)=O (stereo not given)
CCCCCCC=CCCC=O
CC(CO)CS (stereo not given)
CCCCCC(S)C(C)CO (stereo not given)
CCC1OC(C)=C(O)C1=O (stereo not given)
